From ChEMBL document CHEMBL1933044
Active and inactive are the calls of the source. The calls are words filed in the database; no cut-off is given here.

Columns and labels:
[1] = tested on: Matrix protein 2 (Influenza A virus), P06821 [withheld]; assay: Inhibition of Influenza A virus (A/Puerto Rico/8/1934(H1N1)) M2 channel S31N mutant expressed in Xenopus oocytes at 100 uM by two-electrode voltage clamp assay; format: cell-based; settings: Oocyte
How it was run: (§1)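 Influenza A/Udorn/72 M2 cDNA, wild type or S31N or V27A mutant made by site-directed mutagenesis, expressed from mRNA microinjected into Xenopus oocytes. Two-electrode voltage clamp recording was done 48–72 h after injection. Compound was applied at pH 5.5 for 2 min once inward current peaked. Residual current was compared with current before application.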

[2] = tested on: Matrix protein 2 (Influenza A virus), P06821 [V27A]; assay: Inhibition of Influenza A virus (A/Puerto Rico/8/1934(H1N1)) M2 channel V27A mutant expressed in Xenopus oocytes at 100 uM by two-electrode voltage clamp assay; format: cell-based; settings: Oocyte; how it was run: as §1

| Structure (SMILES) | inhibition [1] | inhibition [2] |
| --- | --- | --- |
| CC12CC3CC(NCc4ccccc4)(CC(C1)c1ccccc13)C2 | inactive | inactive |
| CN(C)C12CC3CC(C)(CC(C1)c1ccccc13)C2 | inactive | inactive |
| CC12CC3CC(N)(CC(C1)c1ccccc13)C2 | inactive | inactive |
